Experiment [1] is described as follows: Her2 expression decrease, cell viability multiplex – SKBR3 breast tumor cells, AlphaScreen, ATP viability, primary screen (AID 461;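 active = Her2 level under about 52% in both replicate screens, with viability over 70% of control, limit read from the data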;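 for Her2 level: lower value means less Her2 protein in the cells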;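 for viability: percent of carrier control wells set as 100% viability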). The following applies: SKBR3 Her2 protein level, 18-24 h, measured here: SKBR3 viability, ATP luminescence, at 10 µM.
In experiment [2] the target is Receptor tyrosine-protein kinase erbB-2 (Homo sapiens) (UniProt P04626). The description is as above. The following applies: 18-24 h, at 10 µM, stronger effect = lower value.
Receptor tyrosine-protein kinase erbB-2 (Homo sapiens), sequence (P04626 whole entry, looked up): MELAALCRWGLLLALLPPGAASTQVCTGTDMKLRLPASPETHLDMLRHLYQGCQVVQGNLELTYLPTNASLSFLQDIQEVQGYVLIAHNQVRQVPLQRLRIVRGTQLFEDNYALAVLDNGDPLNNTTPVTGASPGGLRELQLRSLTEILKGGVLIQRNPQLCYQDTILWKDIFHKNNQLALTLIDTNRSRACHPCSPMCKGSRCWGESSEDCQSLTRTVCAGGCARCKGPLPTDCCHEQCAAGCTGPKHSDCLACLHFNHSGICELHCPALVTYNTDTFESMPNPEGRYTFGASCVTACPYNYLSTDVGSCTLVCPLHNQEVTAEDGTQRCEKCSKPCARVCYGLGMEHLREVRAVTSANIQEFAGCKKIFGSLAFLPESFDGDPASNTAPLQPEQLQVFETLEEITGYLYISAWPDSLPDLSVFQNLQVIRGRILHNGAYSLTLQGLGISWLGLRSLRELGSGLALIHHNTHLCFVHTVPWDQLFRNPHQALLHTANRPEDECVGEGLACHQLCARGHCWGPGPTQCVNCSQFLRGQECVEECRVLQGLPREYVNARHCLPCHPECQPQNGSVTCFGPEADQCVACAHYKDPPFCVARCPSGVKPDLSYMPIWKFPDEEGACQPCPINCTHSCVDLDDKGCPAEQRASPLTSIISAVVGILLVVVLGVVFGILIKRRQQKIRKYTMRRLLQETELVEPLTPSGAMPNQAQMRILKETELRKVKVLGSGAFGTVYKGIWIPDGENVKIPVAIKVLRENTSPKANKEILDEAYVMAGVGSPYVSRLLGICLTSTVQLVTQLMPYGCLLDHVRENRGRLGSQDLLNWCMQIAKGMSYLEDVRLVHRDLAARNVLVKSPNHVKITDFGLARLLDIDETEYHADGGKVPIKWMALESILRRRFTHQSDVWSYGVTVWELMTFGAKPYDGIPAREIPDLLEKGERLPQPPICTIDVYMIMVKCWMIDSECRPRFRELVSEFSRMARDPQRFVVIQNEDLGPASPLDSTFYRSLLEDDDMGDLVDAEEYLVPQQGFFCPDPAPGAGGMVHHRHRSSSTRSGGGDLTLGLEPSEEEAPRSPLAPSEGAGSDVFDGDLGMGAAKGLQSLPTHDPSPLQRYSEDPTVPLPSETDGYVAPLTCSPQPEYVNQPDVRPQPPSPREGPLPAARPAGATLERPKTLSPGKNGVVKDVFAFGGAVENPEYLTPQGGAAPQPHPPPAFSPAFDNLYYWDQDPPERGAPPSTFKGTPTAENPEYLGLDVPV
Experiment [3] can be described thus: reduced viability of SK-BR-3 breast cancer cells – cell-based, 24 h, human, pilot screen (AID 572;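 active = viability at or below 10% of carrier control in both of two separate runs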;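 note: compound exposure lasted between 18 and 24 h rather than exactly 24 h; 100% = carrier-treated control wells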). Particulars: SK-BR-3 viability, CellTiter-Glo luminescence, at 10 µM, stronger effect = lower value. A general note: In ATP-based viability assays light output follows the ATP content of the culture.
A short description of experiment [4]: HUVEC growth inhibition – cell-based, human, primary screen (AID 575;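 active = viability at or below 30% in both replicate assays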;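 note: 100% = median of untreated cell wells with 0.1% DMSO on each plate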). The following applies: HUVEC proliferation, CellTiter-Glo luminescence, 72 h; at 10 µM; stronger effect = lower value. In outline: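 System – primary HUVEC, no more than 12 passages · Medium – Low-serum (2% FBS) EBM, supplemented · Times – 72 h exposure, 37 °C, 5% CO2, 30 min RT equilibration · Measured by – luminescent ATP assay · Read-out – % viability relative to median vehicle-well signal on each plate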

Experiment [5] is described as follows: H69AR cell proliferation blockers – human, duplicate replicates, primary screen (AID 580).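 Note: 100% = mean luminescence of untreated wells and 0% = no signal.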 Particulars: H69AR lung tumor cells viability, ATP luminescence, 72 h; at 10 µM; stronger effect = lower value.
Experiment [6] is described as follows: MRP1 drug-resistance reversers in H69AR cells – cell-based, doxorubicin co-treatment, pilot screen (AID 601;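 active = viability loss from added drug above about 55%, and viability with drug at most 40%, in both replicates, limit read from the data, passing the limit was not always enough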). Particulars: CellTiter-Glo, 72 h, at 10 µM; for differential viability (reversal): stronger effect = higher value.
Experiment [7] in a line: yeast transport mutant growth inhibition pilot in 384-well plates, post-Golgi transport modulator project (AID 636; in the data active = inhibition above about 31%). Particulars: absorbance 615 nm, about 18 h, stronger effect = higher value.
Experiment [8] is described as follows: growth suppression of yeast trafficking mutant, preliminary HTS, modulators of trafficking downstream of Golgi apparatus project, 1536-format plate, OD 615 nm (AID 637; in the data active = inhibition above about 30%). Particulars: yeast transport mutant growth, absorbance 615 nm, 18 h; stronger effect = higher value.
Where [9] appears, read: H69AR cells + 2 uM doxorubicin, measured here: viability with 2 uM doxorubicin, stronger effect = lower value.
The mark [10] stands for this setting: H69AR cells, compound alone cytotoxicity.

Calls of active or inactive are those of the source.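 Rule for the calls, unless noted: active = viability at or under a set limit in both replicates, limit being median viability minus 3 SD (cut at about 48% in these data, passing the limit was not always enough); inconclusive = at or under the limit in just one replicate; inactive = at or above the limit in both replicates.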

As to `Cc1cc(NC(=O)CCC(=O)N(c2cccnc2)C(C(=O)NC2CCCC2)c2ccccc2F)no1` (stereo not given), the viability (usually a read-out of living cells in per cent, often relative to untreated cells) in experiment [1] is 99%; in experiment [3], 99% (inactive); in experiment [4], 99.4% (inactive); in experiment [5], 93.3% (inactive); in experiment [6] (setting [9]), 88.6%; in experiment [6] (setting [10]) it was 93.3%. For the same molecule, the Her2 level in experiment [2] is 104% (inactive). Also, the differential viability (reversal) in experiment [6] (H69AR cells + 2 uM doxorubicin) was 4.7% (inactive). The inhibition (as a rule, the change of the read-out against control, counted positive when it falls) in experiment [7] is 3.2% (inactive); in experiment [8] it was -2.46% (inactive).

In the case of `O=C(CCC(=O)OCCCC(F)(F)C(F)(F)F)NC1CCCCC1`, the viability was 123% in experiment [1]; 123% (inactive) in experiment [3]; 112% (inactive) in experiment [4]; 95.3% (inactive) in experiment [5]; 91.9% in experiment [6] (setting [9]); 95.3% in experiment [6] (setting [10]). Besides, the Her2 level in experiment [2] is 112% (inactive). Further, the differential viability (reversal) in experiment [6] (H69AR cells + 2 uM doxorubicin) was 3.4% (inactive). Also, the figures for the inhibition in experiment [7] and in experiment [8] were -5.47% (inactive) and -3.23% (inactive), respectively.

In the case of `CCCn1c(-c2ccc(F)cc2)cnc1SCC(=O)O`, the viability was 128% in experiment [1]; 128% (inactive) in experiment [3]; 101% (inactive) in experiment [4]; 84.8% (inactive) in experiment [5]; 81.2% in experiment [6] (setting [9]); 84.8% in experiment [6] (setting [10]). Further, the Her2 level in experiment [2] was 98.5% (inactive). Further, the differential viability (reversal) in experiment [6] (H69AR cells + 2 uM doxorubicin) is 3.56% (inactive). In addition, the inhibition in experiment [7] is -3.33% (inactive); in experiment [8], 2.79% (inactive).

Take `CCOC(=O)CNC(=O)CSc1nc(N)cc(N)n1`: the viability is 92% in experiment [1]; 92% (inactive) in experiment [3]; 113% (inactive) in experiment [4]; 96.7% (inactive) in experiment [5]; 96.6% in experiment [6] (setting [9]); 96.7% in experiment [6] (setting [10]). For the same molecule, the Her2 level in experiment [2] is 96% (inactive). Besides, the differential viability (reversal) in experiment [6] (H69AR cells + 2 uM doxorubicin) was 0.07% (inactive). Further, the values for the inhibition in experiment [7] and in experiment [8] were -4.27% (inactive) and -9.84% (inactive), respectively.

Turning to `O=C(c1cn(-c2ccccc2)nc1-c1cccs1)N1CCN(c2ccccn2)CC1`, the viability is 101% in experiment [1]; 101% (inactive) in experiment [3]; 72.4% (inactive) in experiment [4]; 45.1% (active) in experiment [5]; 85.1% in experiment [6] (setting [9]); 45.1% in experiment [6] (setting [10]). Further, the Her2 level in experiment [2] was 79.5% (inactive). For the same molecule, in experiment [6] (H69AR cells + 2 uM doxorubicin), the differential viability (reversal) is -40% (inactive). Moreover, the inhibition in experiment [7] is -3.29% (inactive); in experiment [8], -2.38% (inactive).

On to `CC(NC(=O)COc1ccc(Br)cc1)C(=O)O` (stereo not given), for which the viability in experiment [1] is 108%; in experiment [3], 108% (inactive); in experiment [4] it was 104% (inactive); in experiment [5], 91.8% (inactive); in experiment [6] (setting [9]) it was 87.6%; in experiment [6] (setting [10]), 91.8%. In experiment [2], the Her2 level is 114% (inactive). The differential viability (reversal) in experiment [6] (H69AR cells + 2 uM doxorubicin) was 4.2% (inactive). For the same molecule, the inhibition in experiment [7] is -3.64% (inactive); in experiment [8], -2.33% (inactive).

For the molecule `c1ccc(-c2noc(C3CCCCC3)n2)nc1`, the viability in experiment [1] is 91%; in experiment [3], 91% (inactive); in experiment [4] it was 114% (inactive); in experiment [5] it was 102% (inactive); in experiment [6] (setting [9]), 90.4%; in experiment [6] (setting [10]) it was 102%. Besides, the Her2 level in experiment [2] was 96.5% (inactive). Besides, the differential viability (reversal) in experiment [6] (H69AR cells + 2 uM doxorubicin) is 11.2% (inactive). Besides, the inhibition in experiment [7] was 0.82% (inactive); in experiment [8], -2.7% (inactive).

Regarding `Clc1ccc(Cn2ncc3c(NCc4cccnc4)ncnc32)cc1`, the viability in experiment [1] is 77.5%; in experiment [3], 77.5% (inactive); in experiment [4] it was 90.5% (inactive); in experiment [5], 92% (inactive); in experiment [6] (setting [9]) it was 96.1%; in experiment [6] (setting [10]) it was 92%. In addition, the Her2 level in experiment [2] is 86% (inactive). For the same molecule, the differential viability (reversal) in experiment [6] (H69AR cells + 2 uM doxorubicin) is -4.09% (inactive). Also, the results for the inhibition in experiment [7] and in experiment [8] were -0.53% (inactive) and 3.77% (inactive), respectively.

In the case of `O=C1CCC(=O)N1OCCCOc1ccc(Br)cc1Cl`, the viability is 106% in experiment [1]; 106% (inactive) in experiment [3]; 90% (inactive) in experiment [4]; 93.5% (inactive) in experiment [5]; 95.9% in experiment [6] (setting [9]); 93.5% in experiment [6] (setting [10]). Besides, the Her2 level in experiment [2] is 98.5% (inactive). In addition, the differential viability (reversal) in experiment [6] (H69AR cells + 2 uM doxorubicin) is -2.35% (inactive). For the same molecule, the inhibition in experiment [7] is 0.13% (inactive); in experiment [8], 2.22% (inactive).

As to `O=S(=O)(NC1CCCC1)c1ccccc1Cl`, the viability in experiment [1] was 94.5%; in experiment [3], 94.5% (inactive); in experiment [4], 87.1% (inactive); in experiment [5], 101% (inactive); in experiment [6] (setting [9]), 98.4%; in experiment [6] (setting [10]), 101%. For the same molecule, the Her2 level in experiment [2] is 97% (inactive). Further, the differential viability (reversal) in experiment [6] (H69AR cells + 2 uM doxorubicin) was 2.58% (inactive). In addition, the values for the inhibition in experiment [7] and in experiment [8] were 2.73% (inactive) and 6.39% (inactive), respectively.

`Cc1onc(-c2ccccc2)c1C(N)=O`: the viability in experiment [1] was 91%; in experiment [3], 91% (inactive); in experiment [4], 97.7% (inactive); in experiment [5], 100% (inactive); in experiment [6] (setting [9]), 86.7%; in experiment [6] (setting [10]) it was 100%. Also, the Her2 level in experiment [2] was 93.5% (inactive). Besides, in experiment [6] (H69AR cells + 2 uM doxorubicin), the differential viability (reversal) is 13.8% (inactive). Moreover, the values for the inhibition in experiment [7] and in experiment [8] were -1.32% (inactive) and -4.35% (inactive), respectively.

As to `CC1CCCC(NC(=O)CSc2ncccc2C(=O)O)C1C` (stereo not given), the viability is 95% in experiment [1]; 95% (inactive) in experiment [3]; 86.4% (inactive) in experiment [4]; 87.8% (inactive) in experiment [5]; 84.7% in experiment [6] (setting [9]); 87.8% in experiment [6] (setting [10]). Besides, the Her2 level in experiment [2] is 79% (inactive). Moreover, the differential viability (reversal) in experiment [6] (H69AR cells + 2 uM doxorubicin) was 3.03% (inactive). Besides, the inhibition in experiment [7] was -4.61% (inactive); in experiment [8], -4.36% (inactive).

For the molecule `CCc1nnc(NC(=O)c2ccc(S(=O)(=O)NC3CCCCC3)cc2)s1`, the viability is 86.5% in experiment [1]; 86.5% (inactive) in experiment [3]; 74% (inactive) in experiment [4]; 80.1% (inactive) in experiment [5]; 37.1% in experiment [6] (setting [9]); 80.1% in experiment [6] (setting [10]). In addition, the Her2 level in experiment [2] is 69.5% (inactive). For the same molecule, the differential viability (reversal) in experiment [6] (H69AR cells + 2 uM doxorubicin) is 43% (inactive). Besides, the inhibition in experiment [7] is -5.68% (inactive); in experiment [8], -8.33% (inactive).

Regarding `CCN=C1SC(CC(=O)Nc2ccccc2)C(=O)N1CC` (stereo not given), the viability in experiment [1] was 98.5%; in experiment [3], 98.5% (inactive); in experiment [4] it was 122% (inactive); in experiment [5] it was 105% (inactive); in experiment [6] (setting [9]), 94.9%; in experiment [6] (setting [10]) it was 105%. Besides, the Her2 level in experiment [2] was 91.5% (inactive). In addition, the differential viability (reversal) in experiment [6] (H69AR cells + 2 uM doxorubicin) is 10% (inactive). In addition, the inhibition in experiment [7] was -1.92% (inactive); in experiment [8], -1.33% (inactive).

Take `COc1cc(S(=O)(=O)N2CCC(N3CCCCC3)CC2)ccc1-n1cnnn1`: the viability in experiment [1] is 92.5%; in experiment [3] it was 92.5% (inactive); in experiment [4], 98.3% (inactive); in experiment [5], 98% (inactive); in experiment [6] (setting [9]), 89.3%; in experiment [6] (setting [10]), 98%. Also, the Her2 level in experiment [2] was 108% (inactive). The differential viability (reversal) in experiment [6] (H69AR cells + 2 uM doxorubicin) was 8.69% (inactive). Moreover, the inhibition in experiment [7] is -3.78% (inactive); in experiment [8] it was -6.35% (inactive).
